Reference: ChEMBL document CHEMBL2331274, “SAR based design of nicotinamides as a novel class of androgen receptor antagonists for prostate cancer” (J Med Chem, 2013)
The source made the active and inactive calls. No cut-off for these calls is given here.

Columns and labels:
[1] = target: T1, Androgen receptor (Mus musculus) (UniProt P19091); experiment: Agonist activity at mouse androgen receptor at 10 uM after 24 hrs by cell-based luciferase reporter gene assay relative to control
T1 sequence (whole entry): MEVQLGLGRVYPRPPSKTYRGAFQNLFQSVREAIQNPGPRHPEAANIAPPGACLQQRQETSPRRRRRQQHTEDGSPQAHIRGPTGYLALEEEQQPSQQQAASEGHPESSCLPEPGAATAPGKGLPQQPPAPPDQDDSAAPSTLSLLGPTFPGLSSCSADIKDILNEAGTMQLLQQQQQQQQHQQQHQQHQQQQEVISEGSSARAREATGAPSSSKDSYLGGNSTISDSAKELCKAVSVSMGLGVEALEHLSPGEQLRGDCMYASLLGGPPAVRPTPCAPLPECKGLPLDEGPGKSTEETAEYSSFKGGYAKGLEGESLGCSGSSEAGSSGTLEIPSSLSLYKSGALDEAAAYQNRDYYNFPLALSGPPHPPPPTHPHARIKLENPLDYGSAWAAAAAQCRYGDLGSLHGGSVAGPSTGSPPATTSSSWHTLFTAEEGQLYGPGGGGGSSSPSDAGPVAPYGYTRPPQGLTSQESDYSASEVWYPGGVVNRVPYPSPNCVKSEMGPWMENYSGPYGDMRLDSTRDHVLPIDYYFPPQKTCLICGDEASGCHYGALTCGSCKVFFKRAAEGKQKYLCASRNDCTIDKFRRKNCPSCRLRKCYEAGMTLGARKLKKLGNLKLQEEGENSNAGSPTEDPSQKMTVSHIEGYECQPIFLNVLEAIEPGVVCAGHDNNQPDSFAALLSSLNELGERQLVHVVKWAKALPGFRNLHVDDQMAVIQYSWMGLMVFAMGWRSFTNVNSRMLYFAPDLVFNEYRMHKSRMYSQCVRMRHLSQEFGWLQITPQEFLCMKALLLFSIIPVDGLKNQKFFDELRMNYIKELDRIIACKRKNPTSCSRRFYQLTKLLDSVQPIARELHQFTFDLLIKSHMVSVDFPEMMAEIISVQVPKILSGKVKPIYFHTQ
In short: (§1)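 Transcriptional activity is expressed as a percentage after 10 μM compound, given alone for agonist mode or with 10 nM DHT for antagonist mode. Data are from triplicate experiments.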

[2] = target: T1, Androgen receptor (Mus musculus); experiment: Antagonist activity against mouse androgen receptor assessed as reduction of 10 nM DHT-induced transcriptional activity at 10 uM after 24 hrs by cell-based luciferase reporter gene assay relative to control; in short: as §1
MEF = experiment: Cytotoxicity against mouse MEF cells at 10 uM after 4 days by MTS/PMS assay; assay type: cell-based; conditions: 96 h
LNCaP [3] = experiment: Cytotoxicity against human androgen-dependent LNCAP cells after 6 days by MTS/PMS assay; assay type: functional, cell-based; conditions: 144 h
Androgen receptor [4] = target: T2, Androgen receptor (Mus musculus, UniProt P19091); experiment: Displacement of [3H] ]5alpha-DHT from mouse androgen receptor expressed in monkey COS7 cells after 2 hrs by scintillation counting analysis; assay type: cell-based, COS-7
T2 sequence (P19091 whole entry): T1 sequence (whole entry)

PPC-1 = experiment: Cytotoxicity against human androgen-independent/AR-negative PPC1 cells after 3 days by MTS/PMS assay; assay type: functional, cell-based
[5] = target: T3, Androgen receptor (Homo sapiens) (UniProt P10275); experiment: Inhibition of DHT-induced androgen receptor-mediated GFP-AR protein nuclear translocation in human PPC1 cells at 10 uM after 1 hr by DAPI staining-based fluorescence microscopic analysis; assay type: cell-based; conditions: PPC-1
T3 sequence (whole entry): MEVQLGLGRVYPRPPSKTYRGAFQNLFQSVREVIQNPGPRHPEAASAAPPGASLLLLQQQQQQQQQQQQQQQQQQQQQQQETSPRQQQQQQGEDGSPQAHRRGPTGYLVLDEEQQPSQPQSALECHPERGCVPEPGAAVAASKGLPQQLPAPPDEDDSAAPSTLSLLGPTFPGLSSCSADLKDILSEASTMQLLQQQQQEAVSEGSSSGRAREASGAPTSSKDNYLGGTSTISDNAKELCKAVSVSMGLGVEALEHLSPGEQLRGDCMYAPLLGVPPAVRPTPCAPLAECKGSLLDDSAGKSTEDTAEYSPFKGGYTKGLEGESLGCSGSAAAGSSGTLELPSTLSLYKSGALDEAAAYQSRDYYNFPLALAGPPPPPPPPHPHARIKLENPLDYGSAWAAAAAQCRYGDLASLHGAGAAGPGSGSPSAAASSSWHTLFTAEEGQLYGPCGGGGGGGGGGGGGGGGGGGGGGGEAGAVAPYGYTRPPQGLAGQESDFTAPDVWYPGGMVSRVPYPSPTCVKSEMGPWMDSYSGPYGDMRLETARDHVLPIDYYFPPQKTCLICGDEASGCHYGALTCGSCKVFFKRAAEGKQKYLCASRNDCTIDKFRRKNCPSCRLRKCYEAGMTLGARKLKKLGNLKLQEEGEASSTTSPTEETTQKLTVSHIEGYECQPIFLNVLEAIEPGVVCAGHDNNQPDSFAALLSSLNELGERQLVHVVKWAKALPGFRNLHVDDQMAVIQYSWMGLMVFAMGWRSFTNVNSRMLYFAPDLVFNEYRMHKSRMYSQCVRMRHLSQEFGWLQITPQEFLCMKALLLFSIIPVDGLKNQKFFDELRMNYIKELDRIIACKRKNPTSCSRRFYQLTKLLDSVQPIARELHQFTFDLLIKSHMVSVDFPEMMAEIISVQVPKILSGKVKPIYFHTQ

[6] = target: T3, Androgen receptor (Homo sapiens); experiment: Inhibition of androgen receptor-mediated SRC2 coactivator recruitment in human PPC1 cells at 10 uM after 1 hr by DAPI staining-based fluorescence microscopic analysis; assay type: cell-based; conditions: PPC-1
[7] = Cytotoxicity against human androgen-independent/AR-positive C4-2 cells […] after 4 days by MTS/PMS assay; assay type: functional, cell-based; conditions: LNCaP C4-2, 96 h
[8] = target: T3, Androgen receptor (Homo sapiens); experiment: Inhibition of androgen receptor-mediated SRC1 coactivator recruitment in human PPC1 cells at 10 uM after 1 hr by DAPI staining-based fluorescence microscopic analysis; assay type: cell-based; conditions: PPC-1
LNCaP [9] = experiment: Cytotoxicity against human androgen-dependent LNCAP cells at 10 uM after 7 days by MTS/PMS assay relative to control; assay type: functional; conditions: 168 h, read-out: GI
Androgen receptor [10] = target: T2, Androgen receptor; experiment: Antagonist activity at mouse androgen receptor assessed as inhibition of transactivation after 24 hrs by cell-based luciferase reporter gene assay

Structure (SMILES) | Activity [1] | inhibition [2] | other results
O=C(Nc1ccccc1)c1ccc(N2CCc3ccccc3C2)nc1 | 8.7% | 68.9% | –
O=C(Nc1nccs1)c1ccc(N2CCc3ccccc3C2)nc1 | 9.7% | 57.4% | –
COc1cccc(NC(=O)c2ccc(N3CCc4ccccc4C3)nc2)c1 | 13.6% | 80.4% | –
COc1ccc2c(c1)CCN(c1ccc(C(=O)Nc3cccc(C)n3)cn1)C2 | 4% | 94.9% | –
O=C(Nc1ccccn1)c1ccc(Cl)nc1 | 4.9% | inactive | –
CCOc1c(Cl)c(Cl)c2c(c1OCC)CCN(c1ccc(C(=O)Nc3cccc(C)n3)cn1)C2 | 2.6% | 30.5% | –
CCOc1ccc2c(c1OC)CCN(c1ccc(C(=O)Nc3cccc(OC)c3)cn1)C2 | 1.8% | 91.4% | –
COc1cc2c(cc1OC)CN(c1ccc(C(=O)Nc3cc(C)ccn3)cn1)CC2 | 2.7% | 88.3% | –
COc1cc2c(cc1OC)CN(c1ccc(C(=O)Nc3ncccc3C)cn1)CC2 | 3.1% | 60.9% | –
Cc1ccc(NC(=O)c2ccc(N3CCc4ccccc4C3)nc2)nc1 | 3% | 90.2% | –
COc1ccccc1N(C)C(=O)c1ccc(N2CCc3ccccc3C2)nc1 | 9% | 48.8% | –
COc1ccc(CNC(=O)c2ccc(N3CCCCC3)nc2)cc1 | 11.1% | 19.4% | –
CCOc1c(Cl)c(Cl)c2c(c1OCc1ccccc1)CCN(c1ccc(C(=O)Nc3cccc(C)n3)cn1)C2 | 1% | 86.4% | –
COc1cccc(N(C)C(=O)c2ccc(N3CCc4ccccc4C3)nc2)c1 | 12.5% | 46.4% | –
COc1cccc(NC(=O)c2ccc(N3CCc4cc(OC)ccc4C3)nc2)c1 | 3.1% | 95.7% | –
COc1ccccc1NC(=O)c1ccc(N2CCc3ccccc3C2)nc1 | 7.4% | 59% | –
Cc1cccc(NC(=O)c2ccc(N3CCN(C)CC3)nc2)n1 | 14.1% | inactive | –
Cc1ccccc1N(C)C(=O)c1ccc(N2CCc3ccccc3C2)nc1 | 11.7% | 48.2% | –
Cc1cccc(NC(=O)c2ccc(N3CCCCC3)nc2)n1 | 6.8% | 65.7% | –
CCOc1ccc2c(c1OCC)CCN(c1ccc(C(=O)Nc3cccc(C)n3)cn1)C2 | 1% | 88.3% | –
O=C(Nc1ccccc1)c1ccc(C(=O)N2CCc3ccccc3C2)nc1 | 7.8% | 33.1% | –
COc1cccc(NC(=O)c2ccc(N3CCc4c(ccc(OC)c4OC)C3)nc2)c1 | 3.9% | 96.6% | –
CCOc1ccc2c(c1OCC)CCN(c1ccc(C(=O)Nc3cccc(OC)c3)cn1)C2 | 0.4% | 87.9% | –
COc1cc2c(cc1OC)CN(c1ccc(C(=O)Nc3ccc(C)cn3)cn1)CC2 | 2.8% | 67.6% | –
Cc1cccc(NC(=O)c2ccc(N3CCc4cc(OCc5ccccc5)ccc4C3)nc2)n1 | 4.5% | 61.3% | –

Structure (SMILES) | Activity [1] | inhibition [2] | other results
COc1cc2c(cc1OC)CN(c1ccc(C(=O)Nc3ccccn3)cn1)CC2 | 2.5% | 84.5% | –
O=C(Nc1ccc(F)cc1)c1ccc(N2CCc3ccccc3C2)nc1 | 7.1% | 65.1% | –
Cc1ccc(NC(=O)c2ccc(Cl)nc2)nc1 | 4.9% | 43.1% | –
CCOc1ccc2c(c1OCc1ccccc1)CCN(c1ccc(C(=O)N(C)c3cccc(C)n3)cn1)C2 | 1.6% | 77.5% | –
Cc1ccnc(N(C)C(=O)c2ccc(N3CCc4ccccc4C3)nc2)c1 | 12.1% | 32.5% | –
COc1cc2c(c(OC)c1OC)CCN(c1ccc(C(=O)Nc3cccc(C)n3)cn1)C2 | 0.8% | 89.1% | –
Cc1ccccc1NC(=O)c1ccc(N2CCc3ccccc3C2)nc1 | 10.4% | 49.7% | –
O=C(Nc1ccccn1)c1ccc(C(=O)N2CCc3ccccc3C2)nc1 | 15% | 4.5% | –
CCOc1ccc2c(c1)CCN(c1ccc(C(=O)Nc3cccc(C)n3)cn1)C2 | 3.9% | 95.1% | Activity (MEF): Non-toxic; IC50 (LNCaP [3]): 1.47 µM; Ki (Androgen receptor [4]): > 50 µM; Activity (PPC-1): inactive; inhibition [5]: Active; inhibition [6]: Active; IC50 [7]: 11.8 µM; inhibition [8]: Active; inhibition of growth at 10 µM (LNCaP [9]): 80%; IC50 (Androgen receptor [10]): 0.46 µM
CCOc1ccc2c(c1OCc1ccccc1)CCN(c1ccc(C(=O)Nc3cccc(OC)c3)cn1)C2 | 0.5% | 78.6% | –
COc1cc2c(cc1OC)CN(c1ccc(C(=O)Nc3cccc(C)n3)cn1)CC2 | 2.1% | 94.4% | –
CCOc1ccc2c(c1OCc1ccccc1)CCN(c1ccc(C(=O)Nc3cccc(C)n3)cn1)C2 | 0.6% | 92.9% | –
Cc1cccc(NC(=O)c2ccc(N3CCc4cc(OC(C)C)ccc4C3)nc2)n1 | 3.5% | 95.3% | –
CCOc1ccc2c(c1)CCN(c1ccc(C(=O)Nc3cccc(OC)c3)cn1)C2 | 4% | 95.6% | –
Cc1ccnc(NC(=O)c2ccc(N3CCc4ccccc4C3)nc2)c1 | 3.6% | 58.6% | –
O=C(Nc1ccccn1)c1ccc(N2CCc3ccccc3C2)nc1 | 5.6% | 86.4% | –
Cc1cccnc1NC(=O)c1ccc(Cl)nc1 | 3.8% | 0.6% | –
COc1ccc(CNC(=O)c2ccc(N3CCc4ccccc4C3)nc2)cc1 | 9% | 58.2% | –
CCOc1ccc2c(c1OC)CCN(c1ccc(C(=O)Nc3cccc(C)n3)cn1)C2 | 1.7% | 91% | –
Cc1cccnc1NC(=O)c1ccc(N2CCc3ccccc3C2)nc1 | 5% | 64.1% | –
COc1ccc2c(c1)CCN(c1ccc(C(=O)Nc3ccc(C)cn3)cn1)C2 | 5.2% | 86.9% | –
Cc1ccnc(NC(=O)c2ccc(Cl)nc2)c1 | 6.4% | inactive | –
COc1ccc(NC(=O)c2ccc(N3CCc4ccccc4C3)nc2)cn1 | 7.2% | 79.6% | –
O=C(Nc1ncccn1)c1ccc(N2CCc3ccccc3C2)nc1 | 9.4% | 27.5% | –
